According to ChEMBL document CHEMBL4616679, “Fragment Screening Hit Draws Attention to a Novel Transient Pocket Adjacent to the Recognition Site of the tRNA-Modifying Enzyme TGT” (J Med Chem, 2020):

Assay: Inhibition of Zymomonas mobilis tRNA-guanine transglycosylase expressed in Escherichia coli cells BL21-CodonPlus (DE3)-RIPL in presence of and tRNATyr [-3H]-guanine incubated for 60 mins by liquid scintillation counting based radioactive assay
Summary of the method: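 Z. mobilis TGT (Strep-tag II removed by thrombin) at 9–150 nM, chosen by expected affinity; tRNA^Tyr held at 1.5 µM with saturating [8-³H]-guanine at 10 µM in 100 mM HEPES pH 7.3, 20 mM MgCl₂, 0.037% (v/v) Tween 20. Four 15 µL aliquots taken at 60 min intervals; guanine incorporation into tRNA read by liquid scintillation counting; Ki from reduction of incorporation rate.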

| Structure (SMILES) | Ki [µM] |
| --- | --- |
| Nc1nc2cc3[nH]c(NCCN4CCOCC4)nc3cc2c(=O)[nH]1 | 0.006 |
| CNc1nc2cc3c(=O)[nH]c(N)nc3cc2[nH]1 | 0.058 |
| CNc1nc2cc3c(=O)[nH]cnc3cc2[nH]1 | 7 |
| NC(=O)c1ccc2nc(NCCN3CCOCC3)[nH]c2c1 | 544 |
| CNC(=O)c1ccc2nc(NCCN3CCOCC3)[nH]c2c1 | 264 |
| N=C(N)Nc1ccc2[nH]c(NCCN3CCOCC3)nc2c1 | 58 |
| CNc1nc2ccc(C(=O)NN)cc2[nH]1 | 283 |
| CNc1nc2ccc(C(N)=O)cc2[nH]1 | 300 |
| NNC(=O)c1ccc2nc(NCCN3CCOCC3)[nH]c2c1 | 282 |
| CNC(=O)c1ccc2nc(NC)[nH]c2c1 | 270 |
| CNc1nc2cc3c(cc2[nH]1)CNC(N)=N3 | 17 |
| CNc1nc2cc(NC(=N)N)ccc2[nH]1 | 19 |
| CC#CC1NC(N)=Nc2cc3nc(NC)[nH]c3cc21 (racemic) | 48 |
